Reference: ChEMBL document CHEMBL1124553, “Brain-specific chemical delivery systems for beta-lactam antibiotics. In vitro and in vivo studies of some dihydropyridine and dihydroisoquinoline derivatives of benzylpenicillin in rats” (J Med Chem, 1989)

Key:
[1] = Half-life for disappearance of compound from dog whole blood; assay type: ADME, organism-based, Canis lupus familiaris
Procedure, shortened: (§1)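 Freshly collected whole blood, or 10% w/v brain homogenate in pH 7.4 phosphate buffer (ionic strength 0.15), was prewarmed to 37 °C. Compound was spiked from an 8 mM DMSO stock to 40 µM final. Timed samples were quenched in 8% DMSO/acetonitrile, centrifuged, filtered and analyzed by reversed-phase C8 HPLC with UV detection. K came from linear regression of log peak height versus time, with t1/2 derived from it. Values are mean ± SE of three determinations in different animal samples.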

[2] = Half-life for disappearance of compound from human whole blood; assay type: ADME, organism-based; procedure, shortened: as §1
[3] = Half-life for disappearance of compound from rabbit 10% brain homogenate; assay type: ADME, Oryctolagus cuniculus; procedure, shortened: as §1
[4] = Half-life for disappearance of compound from rabbit whole blood; assay type: ADME, organism-based, Oryctolagus cuniculus; procedure, shortened: as §1
[5] = Half-life for disappearance of compound from rat 10% brain homogenate; assay type: ADME; procedure, shortened: as §1
Canis familiaris = organism: Canis familiaris; test: Pseudo first-order rate constant (K) for disappearance of compound from dog whole blood; assay type: ADME, organism-based, Canis lupus familiaris; procedure, shortened: as §1
Homo sapiens = organism: Homo sapiens; test: Pseudo first-order rate constant (K) for disappearance of compound from human whole blood; assay type: ADME, organism-based; procedure, shortened: as §1
Oryctolagus cuniculus [6] = organism: Oryctolagus cuniculus; test: Pseudo first-order rate constant (K) for disappearance of compound from rabbit 10% brain homogenate; assay type: ADME
Procedure, shortened: (§2)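 Freshly collected whole blood (rat trunk blood; rabbit) or 10% w/v brain homogenate made in pH 7.4 phosphate buffer (μ = 0.15), prewarmed to 37 °C. Compound added from 8 mM DMSO stock to a final 40 μM. Timed 0.3 mL samples were quenched in 8% DMSO/acetonitrile, centrifuged, filtered and analysed by reversed-phase C8 HPLC-UV. K came from linear regression of log peak height versus time; n=3 animal samples.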

Oryctolagus cuniculus [7] = organism: Oryctolagus cuniculus; test: Pseudo first-order rate constant (K) for disappearance of compound from rabbit whole blood; assay type: ADME, organism-based; procedure, shortened: as §2
Rattus norvegicus = organism: Rattus norvegicus; test: Pseudo first-order rate constant (K) for disappearance of compound from rat 10% brain homogenate; assay type: ADME; procedure, shortened: as §2
[8] = Half-life for disappearance of compound from rat whole blood; assay type: ADME, organism-based; procedure, shortened: as §1
[9] = Pseudo first-order rate constant (K) for disappearance of compound from rat whole blood; assay type: ADME, tissue-based; procedure, shortened: as §2

SMILES | half-life [1] [min] | half-life [2] [min] | half-life [3] [min] | half-life [4] [min] | half-life [5] [min] | K (Canis familiaris) [min⁻¹] | K (Homo sapiens) [min⁻¹] | K (Oryctolagus cuniculus [6]) [min⁻¹] | K (Oryctolagus cuniculus [7]) [min⁻¹] | K (Rattus norvegicus) [min⁻¹] | half-life [8] [min] | K [9] [min⁻¹]
CN1C=CCC(C(=O)OCOC(=O)C2N3C(=O)C(NC(=O)Cc4ccccc4)C3SC2(C)C)=C1 (configuration not stated) | 3.6 | 15.9 | 4.3 | 0.8 | 0.6 | 0.213 | 0.045 | 0.166 | 0.949 | 1.357 | – | –
C[n+]1cccc(C(=O)NCCOC(=O)C2N3C(=O)C(NC(=O)Cc4ccccc4)C3SC2(C)C)c1.[I-] (configuration not stated) | 14.5 | 9.1 | 23.4 | 3 | 92.1 | 0.048 | 0.078 | 0.03 | 0.23 | 0.008 | 1.9 | 0.362
